Results reported in paper PMC11223228 (ACS Omega, 2024).

Target: T1, EhPSP (Entamoeba histolytica, UniProt N9V397)
T1 sequence (N9V397 1-205): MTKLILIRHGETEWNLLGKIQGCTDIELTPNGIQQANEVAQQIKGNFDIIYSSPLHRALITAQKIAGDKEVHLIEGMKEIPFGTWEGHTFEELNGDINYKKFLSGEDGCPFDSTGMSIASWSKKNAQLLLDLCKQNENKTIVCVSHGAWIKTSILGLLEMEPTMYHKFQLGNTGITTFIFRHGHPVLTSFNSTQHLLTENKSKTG
Assay: In vitro enzyme inhibition assay of EhPSP phosphatase activity
Type: biochemical
Settings: for inhibition of enzymatic activity (in words): 21 compounds tested
In short: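 Recombinant C-terminal 6X-His EhPSP, expressed in E. coli BL21 (DE3) and purified by Ni-NTA then size exclusion. Reaction in 50 mM HEPES-NaOH pH 8.0, 1 mM DTT, 1 mM EDTA, 25 μg enzyme. Compound preincubated 10 min RT, then OPLS added and run 2−5 min RT. Stopped with malachite green, A630 of released phosphate. % inhibition vs no-compound control, IC50 from log-concentration curve.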

Row | Structure (SMILES) | inhibition of enzymatic activity (in words) | IC50 (IC50, OPLS 2.0 mM, compound 20 nM to 500 μM)
1 | O=S(=O)(O)c1ccc2c(S(=O)(=O)O)cccc2c1 [AE-562/12222184, 1,6-naphthalenedisulfonic acid] | displayed the inhibition of enzymatic activity | –
2 | Cc1nc2ccc(CN(C)c3ccc(C(=O)N[C@@H](CCC(=O)O)C(=O)O)s3)cc2c(=O)[nH]1 [Raltitrexed, (2S)-2-[[5-[methyl-[(2-methyl-4-oxo-3H-quinazolin-6-yl)methyl]amino]thiophene-2-carbonyl]amino]pentanedioic acid] | displayed the inhibition of enzymatic activity | ~368 µM
